Here are results for two molecules from paper PMC6282495 (Clinical Pharmacology and Therapeutics, 2018).

“Also recorded” adds a separate entry of the source. Where two headings read alike, the source gives them in different places.

Series [1] is described as follows: In-house data on metabolic clearance routes and plasma protein binding. In kind it is in vitro ADME.
For series [2], the system named is activation of NSPs (NE, Pr3, and CatG) in human primary bone marrow-derived CD34+ neutrophil progenitor cells. The note with it: cited from earlier work.
A further series deals with efflux transporters. Put plainly: In-house data on efflux transporter substrate status. In kind it is in vitro ADME.
The subject of series [3] is whole blood neutrophil elastase (NE) activity. The experiment in a line: Whole blood NE activity. The format is in vivo, human. The essentials: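 Part II only: healthy males on 10, 25 or 40 mg once daily for 21 or 28 days, or placebo (pooled). Whole-blood NE activity was expressed as percent change from each subject's baseline, […]. The 25 and 40 mg cohorts had follow-up visits up to 1 month after leaving the unit. ANC-normalized activity was fitted with a transit-compartment maturation model in which plasma concentration inhibits entry into the first compartment via a sigmoid Hill function. Blood neutrophil half-life was fixed from literature and maximal inhibition was fixed at complete.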

A short description of series [4]: AZD7986 plasma pharmacokinetics. The format is in vivo, human. The essentials:
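Healthy male subjects received oral AZD-class test compound. In Part I, single doses of 5–65 mg were given to cohorts of nine, three of them on placebo, with plasma sampled up to 96 h. In Part II, 10, 25 or 40 mg were given once daily for 21 or 28 days, with sampling up to 24 h after the first dose and 96 h after the last. Steady state was checked from predose levels on Days 18–20 and 21/28. Parameters came from noncompartmental analysis.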

The next series in a line: Population PK model. In kind it is in vivo, human. The method, boiled down: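 Pooled Part I and II plasma concentrations (5–65 mg single doses; 10–40 mg once daily) were fitted with a three-compartment model. It had first-order absorption with lag, a dose-dependent bioavailability power model (relative bioavailability at 5 mg fixed to 1), and volumes per kg bodyweight. Slow peripheral volume and bioavailability were allowed to change between first dose and steady state. Interindividual variability was on Vc, CL, Frel, ka and Alag, with additive log-scale error. Estimates carry 90% CI, with visual predictive checks from 1,000 simulations.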

The nature of series [5]: Safety and tolerability in healthy subjects. The format is in vivo, human.
The subject of a further series is NSP activity. The note with it: 21 days of dosing; cited from earlier work.
The conditions of series [6]: cited from earlier work.
A further series has as its system DPP1. The note with it: once daily, 21 days of dosing; cited from earlier work.
Setting [7] is: between first dose and steady state.

On to `Cn1c(=O)oc2ccc(-c3ccc(C[C@@H](C#N)NC(=O)[C@@H]4CNCCCO4)cc3)cc21` [AZD7986], for which the “Saturable metabolic clearance routes or plasma protein binding” value in series [1] is “does not indicate”. Also, in series [2] (NE, Pr3 and CatG), the Hill coefficient is roughly 0.65. For the same molecule, the “Extent of inhibition of activation of all three NSPs” value in series [2] (concentration-dependent) is “completely inhibit”. Also, the IC50 in series [2] (read-out: IC50 for inhibition of NSP activation, NE, Pr3 and CatG) was 60 to 200 nM. In the series on efflux transporters, the “Substrate for efflux transporters” value is “may be a substrate for efflux transporters”. In addition, in series [3] (40 mg dose group, 28 days once daily), the “Observed reduction of whole blood NE activity, on average” value is recorded as “more than 50%”. The “Recovery of NE activity after cessation of dosing” value in series [3] (25 and 40 mg cohorts, follow-up visits) is on record as “recovers once treatment is stopped”. Further, the “IIV IC50, interindividual variability in IC50” value in series [3] (PK-PD model) is listed as 33.3%. Further, in [3] (PK-PD model, Imax fixed to 1 (100%)), the “nH, Hill coefficient” value is given as 0.697. The “Average time to steady state of whole blood NE activity after initiation of dosing” value in series [3] (implied by estimated MTT, N and PK) is listed as “about 25 days”. Further, the “Start of response in whole blood NE activity after treatment initiation” value in series [3] (three active doses compared to placebo) is roughly 12 days. The molecule further came in with a half-life in [4] (male, human, plasma, po, Terminal half-life, after a single oral dose) of 20 to 26 h. Besides, in series [4] (oral dosing, healthy subjects), the “Time of maximum plasma levels (Cmax) after dosing” value lay in the range of 0.5 to 1.5 h. Besides, the “Increase in oral bioavailability” value in “Population PK model” (between 5 and 65 mg, power model) was roughly 2 fold. In “Population PK model” (setting [7]), the “Fsteadystate_change, percent change in bioavailability” value is on record as 24.3% and the “Vp,slow,steadystate_change, percent change in volume of slowly equilibrating tissue compartment” value stood at 34%. Moreover, in “Population PK model” (population PK model estimate), the “Alag, absorption lag time” value is on record as 0.159 h; the “CL, apparent clearance from central compartment” value is given as 12.0 L/h; the “IIV Alag, interindividual variability in Alag” value is recorded as 21.3%; the “IIV CL, interindividual variability in CL” value was 22.2%. In the series “Population PK model” (population PK model estimate), the “IIV Frel, interindividual variability in Frel” value was 18.2%; the “IIV Vc, interindividual variability in Vcentral” value is 53.6%; the “IIV ka, interindividual variability in ka” value is reported as 28.8%; the “Qfast, apparent intercompartmental clearance between plasma and rapidly equilibrating tissues” value is 122 L/h. For the same molecule, in the series “Population PK model” (population PK model estimate), the “Qslow, apparent intercompartmental clearance between plasma and slowly equilibrating tissues” value is 14.7 L/h; the “Vc, apparent volume per kg bodyweight of central plasma compartment” value is 0.368 L/kg; the “Vp,fast, apparent volume per kg bodyweight of rapidly equilibrating tissue compartment” value was 2.45 L/kg; the “ka, absorption rate constant” value is 0.809 h⁻¹. The “Fslope, slope parameter for bioavailability vs. dose power model” value in “Population PK model” (relative to 5 mg single dose) is listed as 0.228. In addition, the “Vp,slow, apparent volume per kg bodyweight of slowly equilibrating tissue compartment” value in “Population PK model” (single dose, population PK model estimate) was 1.97 L/kg. Also, the “Discontinuation of treatment due to skin AE of lichenoid drug eruption” value in series [5] (25 mg, Day 13) is listed as “One subject”. Also, the “Skin findings of special interest seen in the highest dose group” value in series [5] (Part II, 40 mg, number of subjects) is reported as “four”. In series [5] (Part II, number of subjects), the “Skin findings of special interest seen in subjects treated with AZD7986” value is on record as “five of the six”. In addition, the “Effect on the number of neutrophils in blood” value in series [5] (Part II, repeated dosing) is on record as “no clinically significant effect”. In series [5] (Parts I and II), the “Clinical laboratory results, 12-lead ECGs, telemetry results” value was “No trends were observed”; the Infection risk entry is given as “no signal of increased infection risk”; the Serious adverse events result is on record as “No serious adverse events”. Further, in series [5] (gingival probing), the “Mild gingival bleeding, AZD7986 versus placebo” value was “no difference”. Moreover, the Overall tolerability entry in [5] (single doses 5-65 mg, once daily 10-40 mg for 21 or 28 days) was “well tolerated”.
As to `CC[C@@H](/C=C/C(=O)N1CCc2ccccc21)NC(=O)C1(N)CCOCC1` [GSK2793660], in the series with NSP activity, the “Effect on NSP activity” value is “no clear effect”. The half-life in series [6] (administered once daily) is 1.5 h. Moreover, in series [6], the “Cases of skin desquamation” value is “seven”; the “Downstream effect reported on skin” value was “epidermal desquamation on palmar and plantar surfaces”. The “DPP1 inhibition in whole blood” value in the series with DPP1 is recorded as “sustained inhibition; also recorded: sustained, near‐complete”.

In general, Hill coefficient refers to the slope factor of the fitted curve. The IC50 is the midpoint of a concentration-inhibition curve. For orientation: half-life means how long it takes for the measured level to halve.
